Reference: ChEMBL document CHEMBL5705886, “GSK1070916, a potent Aurora B/C kinase inhibitor with broad antitumor activity in tissue culture cells and human tumor xenograft models” (Mol Cancer Ther, 2009)
Active and inactive are the calls of the source. The rule behind the calls is not given here.

What was measured:
SK-BR-3 = test: Antiproliferative activity against human SK-BR-3 cells assessed as inhibition of cell viability measured for 6 to 7 days by cell titer glo assay; type: functional, cell-based
Summary of the method: (§1)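 Cells seeded in recommended growth medium, held overnight at 37°C in 5% CO2, then exposed to serial dilutions of inhibitor for 6–7 d. A time-zero plate was read with CellTiter-Glo at dosing. Luminescent viability read at the end. No-cell wells subtracted as background, data expressed as percent of DMSO control.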

CTV-1 = test: Antiproliferative activity against human CTV-1 cells assessed as inhibition of cell viability measured for 6 to 7 days by cell titer glo assay; type: functional, cell-based
Summary of the method: (§2)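 Tumor lines plated in recommended growth media, overnight at 37°C, 5% CO2, then given serial dilutions; a T=0 plate read with CellTiter-Glo at dosing. After 6–7 d of exposure, viability read by CellTiter-Glo luminescence. No-cell wells subtracted, data expressed as % of DMSO control.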

[1] = Antiproliferative activity against human EM-3 cells assessed as inhibition of cell viability measured for 6 to 7 days by cell titer glo assay; type: functional, cell-based; summary of the method: as §2
[2] = Antiproliferative activity against human EB1 cells assessed as inhibition of cell viability measured for 6 to 7 days by cell titer glo assay; type: functional, cell-based; summary of the method: as §2
ST486 = test: Antiproliferative activity against human ST486 cells assessed as inhibition of cell viability measured for 6 to 7 days by cell titer glo assay; type: functional, cell-based; summary of the method: as §1
Farage = test: Antiproliferative activity against human Farage cells assessed as inhibition of cell viability measured for 6 to 7 days by cell titer glo assay; type: functional, cell-based; summary of the method: as §2
[3] = Antiproliferative activity against human BC1 cell line assessed as inhibition of cell viability measured for 6 to 7 days by cell titer glo assay; type: functional, cell-based; summary of the method: as §2
MOLT-16 = test: Antiproliferative activity against human MOLT-16 cells assessed as inhibition of cell viability measured for 6 to 7 days by cell titer glo assay; type: functional, cell-based
Summary of the method: (§3)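 Cells seeded in recommended growth medium, incubated overnight at 37°C in 5% CO2, then exposed to serial dilutions of inhibitor for 6–7 d. A parallel plate was read with CellTiter-Glo at compound addition as a T=0 value. The luminescent viability readout had no-cell background subtracted and was expressed as % of DMSO control.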

SUD4 = test: Antiproliferative activity against human SU-DHL-4 cells assessed as inhibition of cell viability measured for 6 to 7 days by cell titer glo assay; type: functional, cell-based; summary of the method: as §1
[4] = Antiproliferative activity against human DND41 cells assessed as inhibition of cell viability measured for 6 to 7 days by cell titer glo assay; type: functional, cell-based; summary of the method: as §2
CCRF-SB = test: Antiproliferative activity against human CCRF-SB cells assessed as inhibition of cell viability measured for 6 to 7 days by cell titer glo assay; type: functional, cell-based; summary of the method: as §2
U-937 = test: Antiproliferative activity against human U-937 cells assessed as inhibition of cell viability measured for 6 to 7 days by cell titer glo assay; type: functional, cell-based
NCI-H460 [5] = test: Antiproliferative activity against human NCI-H460 cells assessed as inhibition of cell viability measured for 6 to 7 days by cell titer glo assay; type: functional, cell-based; summary of the method: as §1
HCT-116 = test: Antitumor activity in human HCT-116 cells xenografted in nude mouse assessed as reduction in tumor growth at 25 to 100 mg/kg, ip administered once daily for 5 consecutive days with 2 days off scheduled for 3 cycles measured upto 60 days; details: dose 25-100 mg/kg, time <= 60.0 day
[6] = Antiproliferative activity against human HuNS1 cells assessed as inhibition of cell viability measured for 6 to 7 days by cell titer glo assay; type: functional, cell-based; summary of the method: as §3
Toledo = test: Antiproliferative activity against human Toledo cells assessed as inhibition of cell viability measured for 6 to 7 days by cell titer glo assay; type: functional, cell-based; summary of the method: as §1
OCI-AML2 = test: Antiproliferative activity against human OCI-AML2 cells assessed as inhibition of cell viability measured for 6 to 7 days by cell titer glo assay; type: functional, cell-based; summary of the method: as §1
NALM-6 = test: Antiproliferative activity against human NALM-6 cells assessed as inhibition of cell viability measured for 6 to 7 days by cell titer glo assay; type: functional, cell-based; summary of the method: as §3
Raji = test: Antiproliferative activity against human Raji cells assessed as inhibition of cell viability measured for 6 to 7 days by cell titer glo assay; type: functional, cell-based; summary of the method: as §1
NCI-H157 = test: Antiproliferative activity against human NCI-H157 cells assessed as inhibition of cell viability measured for 6 to 7 days by cell titer glo assay; type: functional, cell-based; summary of the method: as §3
BC-3 = test: Antiproliferative activity against human BC-3 cells assessed as inhibition of cell viability measured for 6 to 7 days by cell titer glo assay; type: functional, cell-based; summary of the method: as §2
CRO-AP2 = test: Antiproliferative activity against human CRO-AP2 cells assessed as inhibition of cell viability measured for 6 to 7 days by cell titer glo assay; type: functional, cell-based; summary of the method: as §2
CCRF-HSB-2 = test: Antiproliferative activity against human HSB-2 cells assessed as inhibition of cell viability measured for 6 to 7 days by cell titer glo assay; type: functional, cell-based; summary of the method: as §3
NCI-H460 [7] = test: Antitumor activity in human NCI-H460 cells xenografted in nude mouse assessed as reduction in tumor growth at 25 to 100 mg/kg, ip administered once daily for 5 consecutive days with 2 days off scheduled for 3 cycles measured upto 60 days; details: dose 25-100 mg/kg, time 60.0 day
[8] = Antiproliferative activity against human ALL-SIL cells assessed as inhibition of cell viability measured for 6 to 7 days by cell titer glo assay; type: functional, cell-based; summary of the method: as §2
CESS = test: Antiproliferative activity against human CESS cells assessed as inhibition of cell viability measured for 6 to 7 days by cell titer glo assay; type: functional, cell-based; summary of the method: as §2
Jurkat = test: Antiproliferative activity against human Jurkat cells assessed as inhibition of cell viability measured for 6 to 7 days by cell titer glo assay; type: functional, cell-based; summary of the method: as §3
HL-60 [9] = test: Antitumor activity in human HL-60 cells xenografted in SCID mouse assessed as median survival time at 50 mg/kg, ip administered once daily for 5 consecutive days with 2 days off scheduled for 2 cycles measured upto 120 days; type: functional; details: time <= 120 day
A549 = test: Antitumor activity in human A549 cells xenografted in nude mouse assessed as reduction in tumor growth at 25 to 100 mg/kg, ip administered once daily for 5 consecutive days with 2 days off scheduled for 3 cycles measured upto 60 days; details: dose 25-100 mg/kg, time <= 60.0 day
CA46 = test: Antiproliferative activity against human CA46 cells assessed as inhibition of cell viability measured for 6 to 7 days by cell titer glo assay; type: functional, cell-based; summary of the method: as §2
786-0 = test: Antiproliferative activity against human 786-0 cells assessed as inhibition of cell viability measured for 6 to 7 days by cell titer glo assay; type: functional, cell-based; summary of the method: as §2
DG-75 = test: Antiproliferative activity against human DG-75 cells assessed as inhibition of cell viability measured for 6 to 7 days by cell titer glo assay; type: functional, cell-based; summary of the method: as §2
K562 = test: Antitumor activity in human K562 cells xenografted in SCID mouse assessed as reduction in tumor growth at 100 mg/kg, ip administered once daily for 5 consecutive days with 2 days off scheduled for 3 cycles measured upto 60 days; type: functional, organism-based; details: time 60.0 day
HL-60 [10] = test: Antiproliferative activity against human HL-60 cells assessed as inhibition of cell viability measured for 6 to 7 days by cell titer glo assay; type: functional, cell-based; summary of the method: as §3
SW-620 = test: Antiproliferative activity against human SW620 cells assessed as inhibition of cell viability measured for 6 to 7 days by cell titer glo assay; type: functional, cell-based; summary of the method: as §1

Work on `CCn1cc(-c2ccnc3[nH]c(-c4cccc(CN(C)C)c4)cc23)c(-c2ccc(NC(=O)N(C)C)cc2)n1` [GSK-1070916] yielded an EC50 (SK-BR-3) of 4 nM, an EC50 (CTV-1) of 4 nM and an EC50 [1] of 4 nM. It also gave an EC50 [2] of 7 nM, an EC50 (ST486) of 2 nM and an EC50 (Farage) of 7 nM. The EC50 [3] was 18 nM, the EC50 (MOLT-16) was 3 nM and the EC50 (SUD4) was 5 nM. It also gave an EC50 [4] of 787 nM, an EC50 (CCRF-SB) of 2 nM and an EC50 (U-937) of 5 nM. The EC50 (NCI-H460 [5]) was 14 nM, the Activity (HCT-116) was “Active” and the EC50 [6] was 9 nM. For the same molecule, the EC50 (Toledo) was 15 nM, the EC50 (OCI-AML2) was 4 nM and the EC50 (NALM-6) was 2 nM. The EC50 (Raji) was 3 nM, the EC50 (NCI-H157) was 8 nM and the EC50 (BC-3) was 27 nM. For the same molecule, the EC50 (CRO-AP2) was 3 nM, the EC50 (CCRF-HSB-2) was 3 nM and the Activity (NCI-H460 [7]) was “inactive”. For the same molecule, the EC50 [8] was 2 nM, the EC50 (CESS) was 5 nM and the EC50 (Jurkat) was 3 nM. For the same molecule, the MST (HL-60 [9]) was 83 days, the Activity (A549) was “Active” and the EC50 (CA46) was 5 nM. The EC50 (786-0) was 57 nM, the EC50 (DG-75) was 18 nM and the Activity (K562) was “Active”. The EC50 (HL-60 [10]) was 10 nM and the EC50 (SW-620) was 8 nM.
